Test [1] addresses Tropomyosin alpha-3 chain (Homo sapiens) (UniProt P06753). Description: Binding affinity to TPM3 in human NCI-H23 cells at 1 uM by mass spectrometry based pull down assay. The test is classed as cell-based.
Test [2] addresses DnaJ homolog subfamily A member 2 (Homo sapiens) (UniProt O60884). Description: Binding affinity to DNAJA2 in human NCI-H23 cells at 1 uM by mass spectrometry based pull down assay. It counts as cell-based.
The target in test [3] is Tubulin alpha-4A chain (Homo sapiens) (UniProt P68366). Description: Binding affinity to TUBA4A in human NCI-H23 cells at 1 uM by mass spectrometry based pull down assay. It counts as cell-based.
The target of test [4] is T1, 80S Ribosome (Homo sapiens) (UniProt P08865+P42677+P62753+P15880+P23396+P61247+P62701+P22090+P46782+P62081+P62241+P46781+P46783+P62280+P25398+P62277+P62263+P62841+P62244+P62249+P08708+P62269+P39019+P60866+P63220+P62266+P62847+P62851+P62854+P62979+P62857+P62273+P62861+P39023+P36578+P46777+Q02878+P18124+P62424+P62917+P32969+P27635+P62906+P62913+P30050+P26373+P40429+P50914+P61313+P18621+Q07020+Q02543+P84098+P46778+P35268+P62829+P62750+P83731+P61254+P61353+P46776+P46779+P47914+P62888+P62899+P62910+P49207+P42766+P18077+Q9Y3U8+P83881+P61927+P61513+P63173+P62891+P62945+P05388+P05386). Description: Binding affinity to RPLP1 in human NCI-H23 cells at 1 uM by mass spectrometry based pull down assay. The test is classed as cell-based.

Test [5] has as its target Glyoxylate reductase/hydroxypyruvate reductase (Homo sapiens) (UniProt Q9UBQ7). The test can be described thus: Binding affinity to GRHPR in human NCI-H23 cells at 1 uM by mass spectrometry based pull down assay. It counts as cell-based.
For test [6], the target named is Eukaryotic translation initiation factor 3 subunit I (Homo sapiens) (UniProt Q13347). The test can be described thus: Binding affinity to EIF3I in human NCI-H23 cells at 1 uM by mass spectrometry based pull down assay. It counts as cell-based.
Test [7] relates to NCI-H23. The test can be described thus: Binding affinity to PTGES3L-AARSD1 in human NCI-H23 cells at 1 uM by mass spectrometry based pull down assay. It counts as cell-based.
Test [8] deals with Carbonyl reductase [NADPH] 1 (Homo sapiens) (UniProt P16152). Description: Binding affinity to CBR1 in human NCI-H23 cells at 1 uM by mass spectrometry based pull down assay. The test is classed as cell-based.
Sequence of Carbonyl reductase [NADPH] 1 (Homo sapiens) (P16152 whole entry): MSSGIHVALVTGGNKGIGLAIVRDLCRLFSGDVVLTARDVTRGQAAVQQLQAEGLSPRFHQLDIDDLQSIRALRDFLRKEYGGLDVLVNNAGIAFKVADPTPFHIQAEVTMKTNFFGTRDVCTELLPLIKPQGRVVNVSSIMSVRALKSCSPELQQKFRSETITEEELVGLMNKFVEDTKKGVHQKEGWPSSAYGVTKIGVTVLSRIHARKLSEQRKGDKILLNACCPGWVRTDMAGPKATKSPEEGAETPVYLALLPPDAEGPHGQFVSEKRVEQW
Test [9] concerns the target T1, 80S Ribosome (Homo sapiens). The test can be described thus: Binding affinity to RPS7 in human NCI-H23 cells at 1 uM by mass spectrometry based pull down assay. It counts as cell-based.
The target of test [10] is AH receptor-interacting protein (Homo sapiens) (UniProt O00170). The test can be described thus: Binding affinity to AIP in human NCI-H23 cells at 1 uM by mass spectrometry based pull down assay. It counts as cell-based. A digest of the protocol:
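NCI-H23 or NCI-H358 cells were grown and lysed. Lysates were incubated overnight at 4 °C with 1 μM biotinylated covalent probe or DMSO, then pulled down on streptavidin beads. Proteins were run on polyacrylamide gels and stained with Coomassie. Bands were excised, digested and identified by mass spectrometry.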

Test [11] addresses Actin-related protein 2/3 complex subunit 2 (Homo sapiens) (UniProt O15144). The test can be described thus: Binding affinity to ARPC2 in human NCI-H358 cells at 1 uM by mass spectrometry based pull down assay. It counts as cell-based.
Test [12] addresses T1, 80S Ribosome (Homo sapiens). The test can be described thus: Binding affinity to RPS26 in human NCI-H358 cells at 1 uM by mass spectrometry based pull down assay. It counts as cell-based.
The target in test [13] is Pyruvate dehydrogenase E1 component subunit beta, mitochondrial (Homo sapiens) (UniProt P11177). Description: Binding affinity to PDHB in human NCI-H358 cells at 1 uM by mass spectrometry based pull down assay. It counts as cell-based.
The target of test [14] is Multifunctional protein CAD (Homo sapiens) (UniProt P27708). Description: Binding affinity to CAD in human NCI-H358 cells at 1 uM by mass spectrometry based pull down assay. The test is classed as cell-based.
Sequence of Multifunctional protein CAD (Homo sapiens) (P27708 whole entry): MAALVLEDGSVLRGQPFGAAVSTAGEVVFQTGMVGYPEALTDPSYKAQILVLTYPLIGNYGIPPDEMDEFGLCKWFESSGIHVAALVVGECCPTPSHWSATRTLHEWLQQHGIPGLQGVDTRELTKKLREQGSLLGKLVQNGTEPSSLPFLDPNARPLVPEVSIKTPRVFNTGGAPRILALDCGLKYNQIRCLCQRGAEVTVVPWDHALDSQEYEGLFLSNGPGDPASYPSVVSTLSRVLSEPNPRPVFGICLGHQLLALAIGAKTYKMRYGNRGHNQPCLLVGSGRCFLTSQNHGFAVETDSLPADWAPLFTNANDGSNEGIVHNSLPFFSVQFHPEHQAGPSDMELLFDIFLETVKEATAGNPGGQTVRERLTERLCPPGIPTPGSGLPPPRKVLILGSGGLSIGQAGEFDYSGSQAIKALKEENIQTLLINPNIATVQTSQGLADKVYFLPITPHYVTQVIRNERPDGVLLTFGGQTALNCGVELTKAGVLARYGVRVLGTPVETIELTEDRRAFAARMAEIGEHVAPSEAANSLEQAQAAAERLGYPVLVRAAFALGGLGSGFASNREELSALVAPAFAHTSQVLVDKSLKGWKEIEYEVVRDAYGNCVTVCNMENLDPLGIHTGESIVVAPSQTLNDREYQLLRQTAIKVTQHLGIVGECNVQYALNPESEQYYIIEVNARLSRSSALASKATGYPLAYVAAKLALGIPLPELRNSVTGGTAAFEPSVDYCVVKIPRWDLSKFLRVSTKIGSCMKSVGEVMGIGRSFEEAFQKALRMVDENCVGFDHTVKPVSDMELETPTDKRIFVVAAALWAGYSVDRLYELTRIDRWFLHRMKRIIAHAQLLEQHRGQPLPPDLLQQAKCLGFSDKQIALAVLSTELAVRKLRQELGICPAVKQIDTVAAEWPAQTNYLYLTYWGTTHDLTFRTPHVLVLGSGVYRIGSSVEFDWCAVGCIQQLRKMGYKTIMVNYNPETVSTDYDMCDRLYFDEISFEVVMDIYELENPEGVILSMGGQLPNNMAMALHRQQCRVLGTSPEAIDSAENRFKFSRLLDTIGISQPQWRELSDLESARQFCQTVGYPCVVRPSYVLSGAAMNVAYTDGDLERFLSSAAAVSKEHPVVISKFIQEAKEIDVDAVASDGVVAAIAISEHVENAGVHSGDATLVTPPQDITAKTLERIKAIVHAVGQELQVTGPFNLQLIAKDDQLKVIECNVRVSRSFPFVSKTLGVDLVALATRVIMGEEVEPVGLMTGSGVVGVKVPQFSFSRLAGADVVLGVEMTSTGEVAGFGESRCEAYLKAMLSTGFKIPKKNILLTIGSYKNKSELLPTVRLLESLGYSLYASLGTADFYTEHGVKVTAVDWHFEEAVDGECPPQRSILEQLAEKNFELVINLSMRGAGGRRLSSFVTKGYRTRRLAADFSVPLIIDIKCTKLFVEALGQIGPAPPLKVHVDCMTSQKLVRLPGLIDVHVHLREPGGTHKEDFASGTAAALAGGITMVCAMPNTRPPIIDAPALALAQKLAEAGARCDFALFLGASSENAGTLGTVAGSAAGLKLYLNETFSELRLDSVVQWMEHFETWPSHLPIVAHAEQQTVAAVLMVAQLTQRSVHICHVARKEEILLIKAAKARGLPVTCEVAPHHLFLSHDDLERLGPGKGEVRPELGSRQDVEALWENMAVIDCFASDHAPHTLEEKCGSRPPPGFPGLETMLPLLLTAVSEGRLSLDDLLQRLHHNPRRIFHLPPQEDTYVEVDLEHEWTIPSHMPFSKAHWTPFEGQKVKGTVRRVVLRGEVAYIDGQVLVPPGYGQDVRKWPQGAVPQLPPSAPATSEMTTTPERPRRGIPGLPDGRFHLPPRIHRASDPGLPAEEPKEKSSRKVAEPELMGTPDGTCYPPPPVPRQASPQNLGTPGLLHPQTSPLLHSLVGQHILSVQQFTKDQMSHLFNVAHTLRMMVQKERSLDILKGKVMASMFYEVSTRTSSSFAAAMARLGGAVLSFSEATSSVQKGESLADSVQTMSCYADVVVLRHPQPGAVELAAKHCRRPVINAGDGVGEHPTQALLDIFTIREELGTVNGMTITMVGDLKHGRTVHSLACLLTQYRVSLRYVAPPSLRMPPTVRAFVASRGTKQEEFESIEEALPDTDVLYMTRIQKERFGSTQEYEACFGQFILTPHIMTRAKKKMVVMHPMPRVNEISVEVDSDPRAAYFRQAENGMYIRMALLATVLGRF
Test [15] deals with ATP-dependent RNA helicase DDX3X (Homo sapiens) (UniProt O00571). Description: Binding affinity to DDX3X in human NCI-H358 cells at 1 uM by mass spectrometry based pull down assay. It counts as cell-based.
Sequence of ATP-dependent RNA helicase DDX3X (Homo sapiens) (O00571 2-662 limits assumed): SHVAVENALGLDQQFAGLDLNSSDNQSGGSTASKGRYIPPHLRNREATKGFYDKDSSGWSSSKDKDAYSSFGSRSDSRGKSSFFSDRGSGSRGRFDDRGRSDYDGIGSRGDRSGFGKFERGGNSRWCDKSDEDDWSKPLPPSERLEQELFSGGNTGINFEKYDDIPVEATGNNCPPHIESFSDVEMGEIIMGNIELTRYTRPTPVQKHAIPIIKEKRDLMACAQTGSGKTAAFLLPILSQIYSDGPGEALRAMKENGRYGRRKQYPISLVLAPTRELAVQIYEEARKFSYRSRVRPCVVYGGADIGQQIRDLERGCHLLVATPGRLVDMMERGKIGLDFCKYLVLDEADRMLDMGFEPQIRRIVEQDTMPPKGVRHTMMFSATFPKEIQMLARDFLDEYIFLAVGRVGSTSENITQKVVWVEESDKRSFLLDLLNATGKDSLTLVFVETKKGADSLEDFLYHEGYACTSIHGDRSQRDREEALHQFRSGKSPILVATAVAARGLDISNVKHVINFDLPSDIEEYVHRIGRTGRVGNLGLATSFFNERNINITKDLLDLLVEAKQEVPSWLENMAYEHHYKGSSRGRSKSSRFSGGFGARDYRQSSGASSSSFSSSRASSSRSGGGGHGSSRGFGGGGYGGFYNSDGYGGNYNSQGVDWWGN
For test [16], the target named is V-type proton ATPase catalytic subunit A (Homo sapiens) (UniProt P38606). Description: Binding affinity to ATP6V1A in human NCI-H358 cells at 1 uM by mass spectrometry based pull down assay. It counts as cell-based.
Test [17] addresses 5'-AMP-activated protein kinase catalytic subunit alpha-1 (Homo sapiens) (UniProt Q13131). The test can be described thus: Binding affinity to PRKAA1 in human NCI-H358 cells at 1 uM by mass spectrometry based pull down assay. It counts as cell-based.
The target in test [18] is Mitogen-activated protein kinase kinase kinase 21 (Homo sapiens) (UniProt Q5TCX8). Description: Inhibition of MLK4 in human SKCO1 cells at 1 uM after 4 hrs using biotin labeled DLKSSNILLLEK probe by mass-spectrometric analysis relative to control. The test is classed as cell-based.
The target of test [19] is NUAK family SNF1-like kinase 2 (Homo sapiens) (UniProt Q9H093). The test can be described thus: Inhibition of NuaK2 in human SKCO1 cells at 1 uM after 4 hrs using biotin labeled LVAIKSIR probe by mass-spectrometric analysis relative to control. It counts as cell-based.
Test [20] addresses Serine/threonine-protein kinase TBK1 (Homo sapiens) (UniProt Q9UHD2). The test can be described thus: Inhibition of TBK1 in human SKCO1 cells at 1 uM after 4 hrs using biotin labeled TGDLFAIKVFNNISFLRPVDVQMR probe by mass-spectrometric analysis relative to control. The test is classed as cell-based.
Test [21] addresses T2, Dual specificity mitogen-activated protein kinase kinase 6 (Homo sapiens) (UniProt P52564).
T2 sequence (whole entry): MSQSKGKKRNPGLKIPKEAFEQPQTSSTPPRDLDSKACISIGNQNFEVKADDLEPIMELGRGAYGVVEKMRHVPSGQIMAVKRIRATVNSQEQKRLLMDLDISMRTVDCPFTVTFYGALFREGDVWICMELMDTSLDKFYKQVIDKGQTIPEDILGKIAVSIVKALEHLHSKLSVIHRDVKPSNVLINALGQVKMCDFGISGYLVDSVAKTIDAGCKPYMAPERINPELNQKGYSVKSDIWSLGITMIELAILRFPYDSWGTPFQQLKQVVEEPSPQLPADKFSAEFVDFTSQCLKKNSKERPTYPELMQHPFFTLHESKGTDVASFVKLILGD
Description: Inhibition of MAP2K6 in human SKCO1 cells at 1 uM after 4 hrs using biotin labeled DVKPSNVLINALGQVK probe by mass-spectrometric analysis relative to control. The test is classed as cell-based.

In test [22] the target is BMP-2-inducible protein kinase (Homo sapiens) (UniProt Q9NSY1). Description: Inhibition of human BIKE (34 to 329 residues) expressed in bacterial expression system assessed as enzyme activity at 1 uM by KINOMEScan assay relative to control. Details: scale not given: the % may be the effect or the level left. Summed up:
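In vitro ATP-site competition binding assay (KinomeScan) across a panel of 456 kinases. Compound was tested at 1 and 10 μM. The read-out is the binding inhibition score relative to control.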

The structures appear in SMILES notation. Calls of active or inactive are those of the source. The rule behind the calls is not given here.

The inhibition is the drop in the measured response relative to a control, in per cent.

Sequence of Serine/threonine-protein kinase TBK1 (Homo sapiens) (Q9UHD2 whole entry): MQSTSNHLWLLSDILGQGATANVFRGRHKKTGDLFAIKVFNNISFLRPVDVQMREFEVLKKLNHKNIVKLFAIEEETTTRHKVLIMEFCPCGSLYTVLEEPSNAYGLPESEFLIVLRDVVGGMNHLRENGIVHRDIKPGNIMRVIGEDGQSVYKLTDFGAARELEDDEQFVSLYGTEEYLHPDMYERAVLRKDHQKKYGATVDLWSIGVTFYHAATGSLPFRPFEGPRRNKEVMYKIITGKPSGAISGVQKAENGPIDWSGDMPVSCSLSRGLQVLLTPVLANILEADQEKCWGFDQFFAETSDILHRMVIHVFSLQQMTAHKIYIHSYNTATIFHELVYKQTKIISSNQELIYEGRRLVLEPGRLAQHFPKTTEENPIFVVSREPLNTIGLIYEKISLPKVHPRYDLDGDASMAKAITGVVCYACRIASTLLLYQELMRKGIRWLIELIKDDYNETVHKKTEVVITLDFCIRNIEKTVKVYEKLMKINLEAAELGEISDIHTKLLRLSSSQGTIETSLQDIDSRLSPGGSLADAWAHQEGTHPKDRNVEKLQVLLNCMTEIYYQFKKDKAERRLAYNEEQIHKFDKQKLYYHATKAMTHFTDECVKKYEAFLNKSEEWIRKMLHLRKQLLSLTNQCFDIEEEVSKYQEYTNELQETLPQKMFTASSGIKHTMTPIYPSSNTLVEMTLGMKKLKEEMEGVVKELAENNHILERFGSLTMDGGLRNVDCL
Sequence of 5'-AMP-activated protein kinase catalytic subunit alpha-1 (Homo sapiens) (Q13131 whole entry, looked up): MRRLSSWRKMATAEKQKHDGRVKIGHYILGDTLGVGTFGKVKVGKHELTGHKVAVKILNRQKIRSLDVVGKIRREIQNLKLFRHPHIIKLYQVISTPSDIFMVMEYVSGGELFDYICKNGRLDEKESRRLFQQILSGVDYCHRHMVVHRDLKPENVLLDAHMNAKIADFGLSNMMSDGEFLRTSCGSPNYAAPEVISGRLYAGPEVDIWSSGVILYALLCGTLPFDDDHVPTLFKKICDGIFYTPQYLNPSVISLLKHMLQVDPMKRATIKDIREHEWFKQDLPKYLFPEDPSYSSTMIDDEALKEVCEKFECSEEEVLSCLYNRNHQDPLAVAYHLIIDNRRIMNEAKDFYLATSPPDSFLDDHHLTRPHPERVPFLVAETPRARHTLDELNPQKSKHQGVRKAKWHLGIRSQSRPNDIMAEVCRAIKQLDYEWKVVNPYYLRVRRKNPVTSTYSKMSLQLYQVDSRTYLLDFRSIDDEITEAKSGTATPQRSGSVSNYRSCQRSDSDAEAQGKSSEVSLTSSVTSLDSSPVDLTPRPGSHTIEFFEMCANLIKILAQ
Sequence of Glyoxylate reductase/hydroxypyruvate reductase (Homo sapiens) (Q9UBQ7 whole entry): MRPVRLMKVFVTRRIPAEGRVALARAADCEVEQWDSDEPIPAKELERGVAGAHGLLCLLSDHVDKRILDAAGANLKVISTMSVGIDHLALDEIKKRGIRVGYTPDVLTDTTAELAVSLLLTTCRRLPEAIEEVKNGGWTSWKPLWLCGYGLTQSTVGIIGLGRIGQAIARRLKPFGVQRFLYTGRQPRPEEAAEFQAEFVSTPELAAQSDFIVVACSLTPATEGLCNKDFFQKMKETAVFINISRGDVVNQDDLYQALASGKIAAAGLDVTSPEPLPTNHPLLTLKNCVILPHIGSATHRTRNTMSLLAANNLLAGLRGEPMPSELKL
Sequence of Tropomyosin alpha-3 chain (Homo sapiens) (P06753 whole entry): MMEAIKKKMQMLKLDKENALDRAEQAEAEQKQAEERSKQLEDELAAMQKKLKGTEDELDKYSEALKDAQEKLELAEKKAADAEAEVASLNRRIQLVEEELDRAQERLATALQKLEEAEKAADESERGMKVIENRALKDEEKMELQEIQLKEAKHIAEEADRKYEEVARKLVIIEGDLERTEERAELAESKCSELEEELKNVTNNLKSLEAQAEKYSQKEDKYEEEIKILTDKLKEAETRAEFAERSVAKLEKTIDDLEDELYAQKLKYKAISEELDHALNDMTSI

Take `C=CC(=O)Nc1ccccc1Nc1nc(Nc2ccc(N3CCN(CCOCCOCCOCCNC(=O)CCCC[C@@H]4SC[C@@H]5NC(=O)N[C@@H]54)CC3)cc2)ncc1Cl`: the result in [1], in [2], in test [3], in [4], in test [5] and in [6] was Active. Besides, the result in test [7], in [8], in [9], in test [10], in test [11] and in test [12] was Active. The result in [13], in [14], in test [15], in test [16] and in test [17] was Active.

With `C=CC(=O)Nc1ccccc1Nc1nc(Nc2ccc(N3CCN(C)CC3)cc2)ncc1Cl`, the inhibition in test [18] is -1.1%; in test [19], 53.3%; in test [20], 61%.

`COc1cc(O)c2c(c1)/C=C/C[C@H](O)[C@H](O)C(=O)/C=C\C[C@H](C)OC2=O`: the inhibition in test [21] was determined as 54.2%. The Activity in test [22] was determined as 68%.

The values above are taken from ChEMBL document CHEMBL4118021, “Studies of TAK1-centered polypharmacology with novel covalent TAK1 inhibitors” (Bioorg Med Chem, 2017).
